Values after ≈ are worked out from the molar mass of the structure shown. Values belong to the compound of their own block, whether it stands above or below them.
How the values were obtained:
[1] = test system: Trichosporon beigelii; assay: Inhibition of Trichosporon beigelli 1188 for 24 hours in vitro.; assay type: functional
Outline: (§1)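 Microdilution following NCCLS M27-A. Medium: RPMI 1640 with L-glutamine, 0.165 M MOPS, pH 7.0. Final inoculum 5 × 10^3 cfu/mL. Compounds dissolved in DMSO, final ≤2%, serially halved from 1000 to 0.24 µmol/L. Incubated at 35 °C and read at 24 and 48 h. MIC defined as 80% inhibition of control growth; run twice in duplicate.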

[2] = test system: Nakaseomyces glabratus; assay: Inhibition of Candida glabrata 20/I growth for 48 hours in vitro.; assay type: functional
Outline: (§2)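 NCCLS M27-A broth microdilution in RPMI 1640 with L-glutamine and 0.165 M MOPS, pH 7.0. Isolates kept on Sabouraud dextrose agar. Inoculum 5 × 10^3 cfu/mL final. Compounds were diluted in DMSO (≤2% final) and tested in 2-fold dilutions of 1000–0.24 µmol/L. Incubation at 35 °C, OD540 read at 24 and 48 h. MIC = 80% growth inhibition versus control; assays run twice in duplicate.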

[3] = test system: Pichia kudriavzevii; assay: Inhibition of Candida krusei E28 growth for 48 hours in vitro.; assay type: functional; outline: as §2
[4] = Inhibition of Trichophyton mentagrophytes 445 growth for 120 hours in vitro.; assay type: functional, Arthroderma benhamiae
Outline: (§3)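 Dermatophyte grown in MOPS-buffered (0.165 M, pH 7.0) RPMI 1640 containing L-glutamine, in an M27-A microdilution format. Inoculum 5 × 10^3 cfu/mL final. Compounds from DMSO stocks (≤2% final), 2-fold dilutions 1000–0.24 µmol/L. Incubated at 35 °C, growth judged visually at 72 and 120 h. MIC endpoint is 80% inhibition relative to control; measured twice in duplicate.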

[5] = test system: Candida tropicalis; assay: Inhibition of Candida tropicalis 156 growth for 48 hours in vitro.; assay type: functional; outline: as §2
[6] = test system: Clavispora lusitaniae; assay: Inhibition of Candida lusitaniae 2446/I growth for 48 hours in vitro.; assay type: functional; outline: as §2
[7] = test system: Trichosporon beigelii; assay: Inhibition of Trichosporon beigelli 1188 for 48 hours in vitro.; assay type: functional; outline: as §1
[8] = test system: Candida albicans; assay: Inhibition of Candida albicans ATCC 44859 growth for 24 hours in vitro.; assay type: functional; outline: as §2
[9] = test system: Candida parapsilosis; assay: Inhibition of Candida parapsilosis ATCC 22019 growth for 24 hours in vitro.; assay type: functional; outline: as §2
[10] = test system: Aspergillus fumigatus; assay: Inhibition of Aspergillus fumigatus 231 growth for 24 hours in vitro.; assay type: functional
Outline: (§4)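 Filamentous isolates tested by microdilution per NCCLS M27-A in RPMI 1640 plus L-glutamine, buffered with 0.165 M MOPS to pH 7.0. Final inoculum 5 × 10^3 cfu/mL. Compounds in DMSO (final ≤2%), 2-fold series over 1000–0.24 µmol/L. Plates held at 35 °C and read visually after 24 and 48 h. MIC taken as 80% inhibition of control growth; determined twice in duplicate.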

[11] = test system: Lichtheimia corymbifera; assay: In vitro inhibition of Absidia corymbifera 272 growth for 24 hours.; assay type: functional; outline: as §4
[12] = test system: Candida albicans; assay: Inhibition of Candida albicans ATCC 90028 for 48 hours in vitro.; assay type: functional; outline: as §2
[13] = test system: Lichtheimia corymbifera; assay: In vitro inhibition of Absidia corymbifera 272 growth for 48 hours.; assay type: functional; outline: as §4
[14] = test system: Aspergillus fumigatus; assay: Inhibition of Aspergillus fumigatus 231 growth for 48 hours in vitro.; assay type: functional; outline: as §4
[15] = test system: Clavispora lusitaniae; assay: Inhibition of Candida lusitaniae 2446/I growth for 24 hours in vitro.; assay type: functional; outline: as §2
[16] = Inhibition of Trichophyton mentagrophytes 445 growth for 72 hours in vitro.; assay type: functional, Arthroderma benhamiae; outline: as §3
[17] = test system: Pichia kudriavzevii; assay: Inhibition of Candida krusei ATCC 6258 growth for 24 hours in vitro.; assay type: functional; outline: as §2
[18] = test system: Candida parapsilosis; assay: Inhibition of Candida parapsilosis ATCC 22019 growth for 48 hours in vitro.; assay type: functional; outline: as §2
[19] = test system: Pichia kudriavzevii; assay: Inhibition of Candida krusei E28 growth for 24 hours in vitro.; assay type: functional; outline: as §2
[20] = test system: Candida tropicalis; assay: Inhibition of Candida tropicalis 156 growth for 24 hours in vitro.; assay type: functional; outline: as §2
[21] = test system: Pichia kudriavzevii; assay: Inhibition of Candida krusei ATCC 6258 growth for 48 hours in vitro.; assay type: functional; conditions: Pichia kudriavzevii, ATCC 6258, 48 h; read-out: MIC; outline: as §2
[22] = test system: Candida albicans; assay: Inhibition of Candida albicans ATCC 44859 growth for 48 hours in vitro.; assay type: functional; outline: as §2
[23] = test system: Candida albicans; assay: Inhibition of Candida albicans ATCC 90028 for 24 hours in vitro.; assay type: functional; outline: as §2
[24] = test system: Nakaseomyces glabratus; assay: Inhibition of Candida glabrata 20/I growth for 24 hours in vitro.; assay type: functional; outline: as §2
[25] = Trichosporon beigelii, 24 h, read-out: MIC
[26] = Nakaseomyces glabratus, 48 h, read-out: MIC
[27] = Pichia kudriavzevii, 48 h, read-out: MIC
[28] = Trichophyton benhamiae, 120 h, read-out: MIC
[29] = Candida tropicalis, 48 h, read-out: MIC
[30] = Clavispora lusitaniae, 48 h, read-out: MIC
[31] = Trichosporon beigelii, 48 h, read-out: MIC
[32] = Candida albicans, ATCC 44859, 24 h, read-out: MIC
[33] = Lodderomyces parapsilosis, ATCC 22019, 24 h, read-out: MIC
[34] = Aspergillus fumigatus, 24 h, read-out: MIC
[35] = Lichtheimia corymbifera, 24 h, read-out: MIC
[36] = Candida albicans, ATCC 90028, 48 h, read-out: MIC
[37] = Lichtheimia corymbifera, 48 h, read-out: MIC
[38] = Aspergillus fumigatus, 48 h, read-out: MIC
[39] = Clavispora lusitaniae, 24 h, read-out: MIC
[40] = Trichophyton benhamiae, 72 h, read-out: MIC
[41] = Pichia kudriavzevii, ATCC 6258, 24 h, read-out: MIC
[42] = Lodderomyces parapsilosis, ATCC 22019, 48 h, read-out: MIC
[43] = Pichia kudriavzevii, 24 h, read-out: MIC
[44] = Candida tropicalis, 24 h, read-out: MIC
[45] = Candida albicans, ATCC 44859, 48 h, read-out: MIC
[46] = Candida albicans, ATCC 90028, 24 h, read-out: MIC
[47] = Nakaseomyces glabratus, 24 h, read-out: MIC

MIC [1, 25]: 125 µM (≈ 33.6 µg/mL)
MIC [2, 26]: 125 µM (≈ 33.6 µg/mL)
MIC [3, 27]: 500 µM (≈ 135 µg/mL)
MIC [4, 28]: 15.6 µM (≈ 4.21 µg/mL)
MIC [5, 29]: 500 µM (≈ 135 µg/mL)
MIC [6, 30]: 250 µM (≈ 67.3 µg/mL)
MIC [7, 31]: 500 µM (≈ 135 µg/mL)
MIC [8, 32]: 31.2 µM (≈ 8.41 µg/mL)
MIC [9, 33]: 250 µM (≈ 67.3 µg/mL)
MIC [10, 34]: 62.5 µM (≈ 16.8 µg/mL)
MIC [11, 35]: 250 µM (≈ 67.3 µg/mL)
MIC [12, 36]: 250 µM (≈ 67.3 µg/mL)
MIC [13, 37]: 250 µM (≈ 67.3 µg/mL)
MIC [14, 38]: 125 µM (≈ 33.6 µg/mL)
MIC [15, 39]: 250 µM (≈ 67.3 µg/mL)
MIC [16, 40]: 15.6 µM (≈ 4.21 µg/mL)
MIC [17, 41]: 500 µM (≈ 135 µg/mL)
MIC [18, 42]: 500 µM (≈ 135 µg/mL)
MIC [19, 43]: 500 µM (≈ 135 µg/mL)
MIC [20, 44]: 250 µM (≈ 67.3 µg/mL)
MIC [21]: 1000 µM (≈ 269 µg/mL)
MIC [22, 45]: 62.5 µM (≈ 16.8 µg/mL)
MIC [23, 46]: 250 µM (≈ 67.3 µg/mL)
MIC [24, 47]: 125 µM (≈ 33.6 µg/mL)
Structure (SMILES): O=C1OC(CO)C=C1c1ccc(Br)cc1 (stereo unspecified)

MIC [1, 25]: 7.81 µM (≈ 2.84 µg/mL)
MIC [2, 26]: 1.95 µM (≈ 0.708 µg/mL)
MIC [3, 27]: 15.6 µM (≈ 5.68 µg/mL)
MIC [4, 28]: 3.91 µM (≈ 1.42 µg/mL)
MIC [5, 29]: 31.2 µM (≈ 11.3 µg/mL)
MIC [6, 30]: 15.6 µM (≈ 5.68 µg/mL)
MIC [7, 31]: 15.6 µM (≈ 5.68 µg/mL)
MIC [8, 32]: 1.95 µM (≈ 0.708 µg/mL)
MIC [9, 33]: 7.81 µM (≈ 2.84 µg/mL)
MIC [10, 34]: 1.95 µM (≈ 0.708 µg/mL)
MIC [11, 35]: 3.91 µM (≈ 1.42 µg/mL)
MIC [12, 36]: 7.81 µM (≈ 2.84 µg/mL)
MIC [13, 37]: 15.6 µM (≈ 5.68 µg/mL)
MIC [14, 38]: 3.91 µM (≈ 1.42 µg/mL)
MIC [15, 39]: 7.81 µM (≈ 2.84 µg/mL)
MIC [16, 40]: 1.95 µM (≈ 0.708 µg/mL)
MIC [17, 41]: 7.81 µM (≈ 2.84 µg/mL)
MIC [18, 42]: 31.2 µM (≈ 11.3 µg/mL)
MIC [19, 43]: 15.6 µM (≈ 5.68 µg/mL)
MIC [20, 44]: 15.6 µM (≈ 5.68 µg/mL)
MIC [21]: 15.6 µM (≈ 5.68 µg/mL)
MIC [22, 45]: 3.91 µM (≈ 1.42 µg/mL)
MIC [23, 46]: 7.81 µM (≈ 2.84 µg/mL)
MIC [24, 47]: 1.95 µM (≈ 0.708 µg/mL)
Structure (SMILES): O=C1OC(COC(=O)c2ccc(Cl)cc2)C=C1c1cccc(Cl)c1 (stereo unspecified)

MIC [1]: 2.68 uM l-1
MIC [2]: 1.34 uM l-1
MIC [3]: 10.73 uM l-1
MIC [4]: 0.67 uM l-1
MIC [5]: 10.73 uM l-1
MIC [6]: 2.68 uM l-1
MIC [7]: 5.36 uM l-1
MIC [8]: 0.67 µM (≈ 0.23 µg/mL)
MIC [9]: 2.68 uM l-1
MIC [10]: 1.34 uM l-1
MIC [11]: 10.73 uM l-1
MIC [12]: 2.68 µM (≈ 0.92 µg/mL)
MIC [13]: 10.73 uM l-1
MIC [14]: 2.68 uM l-1
MIC [15]: 1.34 uM l-1
MIC [16]: 0.34 µM (≈ 0.117 µg/mL)
MIC [17]: 5.36 uM l-1
MIC [18]: 5.36 uM l-1
MIC [19]: 5.36 uM l-1
MIC [20]: 5.36 uM l-1
MIC [22]: 1.34 uM l-1
MIC [23]: 1.34 uM l-1
MIC [24]: 0.67 µM (≈ 0.23 µg/mL)
Structure (SMILES): CC(C)(C)C(=O)OCC1C=C(c2ccc(Cl)c(Cl)c2)C(=O)O1 (single isomer, unassigned; (+))
